Values after ≈ are worked out from the molar mass of the structure shown.
How the values were obtained:
[1] = system: Mycobacterium tuberculosis; assay: Antitubercular activity against wild type Mycobacterium tuberculosis H37Rv ATCC 25618 assessed as bacterial growth inhibition measured after 5 days by serial dilution method; assay type: functional; conditions: H37Rv ATCC 25618, 120 h, time 5 day
How it was run: (§1)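 Strains grown in Middlebrook 7H9 with OADC supplement and 0.05% w/v Tween 80. Compounds tested as 10-point 2-fold serial dilutions. Growth read as OD590 after 5 days in 7H9-OADC-Tw. Levenberg-Marquardt curve fitting gave MIC90, the concentration inhibiting growth by 90% relative to controls. Run in triplicate.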

[2] = system: Mycobacterium tuberculosis; assay: Antitubercular activity against wild type Mycobacterium tuberculosis HN878 assessed as bacterial growth inhibition measured after 5 days by serial dilution method; assay type: functional; conditions: HN878, 120 h, time 5 day; how it was run: as §1

**Q.** What does the source list for `CO[C@H]1/C=C/O[C@@]2(C)Oc3c(C)c(O)c4c(O)c(c(CN5CCN(CCO)CC5)c(O)c4c3C2=O)NC(=O)/C(C)=C\C=C\[C@H](C)[C@H](O)[C@@H](C)[C@@H](O)[C@@H](C)[C@H](OC(C)=O)[C@@H]1C`?
**A.** MIC90 [1]: 0.034 µM (≈ 0.0286 µg/mL); MIC90 [2]: 0.07 µM (≈ 0.0588 µg/mL)

**Q.** For `CO[C@H]1/C=C/O[C@@]2(C)Oc3c(C)c(O)c4c(O)c(c(CNCc5ccc(S(C)(=O)=O)cc5)c(O)c4c3C2=O)NC(=O)/C(C)=C\C=C\[C@H](C)[C@H](O)[C@@H](C)[C@@H](O)[C@@H](C)[C@H](OC(C)=O)[C@@H]1C`, which MIC90 [1] is on record?
**A.** 0.039 µM (≈ 0.0349 µg/mL)

**Q.** What about the MIC90 [2] of the same compound?
**A.** 0.096 µM (≈ 0.0859 µg/mL)

**Q.** Which results are given for `CO[C@H]1/C=C/O[C@@]2(C)Oc3c(C)c(O)c4c(O)c(c(CNCc5ccncc5)c(O)c4c3C2=O)NC(=O)/C(C)=C\C=C\[C@H](C)[C@H](O)[C@@H](C)[C@@H](O)[C@@H](C)[C@H](OC(C)=O)[C@@H]1C`?
**A.** MIC90 [1]: 0.075 µM (≈ 0.0613 µg/mL); MIC90 [2]: 0.31 µM (≈ 0.254 µg/mL)

**Q.** How did the MIC90 [1] turn out when `CO[C@H]1/C=C/O[C@@]2(C)Oc3c(C)c(O)c4c(O)c(c(CNCc5ccccc5)c(O)c4c3C2=O)NC(=O)/C(C)=C\C=C\[C@H](C)[C@H](O)[C@@H](C)[C@@H](O)[C@@H](C)[C@H](OC(C)=O)[C@@H]1C` was run?
**A.** 0.097 µM (≈ 0.0792 µg/mL)

**Q.** For `CO[C@H]1/C=C/O[C@@]2(C)Oc3c(C)c(O)c4c(O)c(c(CNCc5cccs5)c(O)c4c3C2=O)NC(=O)/C(C)=C\C=C\[C@H](C)[C@H](O)[C@@H](C)[C@@H](O)[C@@H](C)[C@H](OC(C)=O)[C@@H]1C`, which MIC90 [1] is on record?
**A.** 0.082 µM (≈ 0.0675 µg/mL)

**Q.** What about the MIC90 [2] of the same compound?
**A.** 0.2 µM (≈ 0.165 µg/mL)

**Q.** Which MIC90 [1] does the source give for `CO[C@H]1/C=C/O[C@@]2(C)Oc3c(C)c(O)c4c(O)c(c(CNCc5ccco5)c(O)c4c3C2=O)NC(=O)/C(C)=C\C=C\[C@H](C)[C@H](O)[C@@H](C)[C@@H](O)[C@@H](C)[C@H](OC(C)=O)[C@@H]1C` here?
**A.** 0.09 µM (≈ 0.0726 µg/mL)

**Q.** And the MIC90 [2]?
**A.** 0.45 µM (≈ 0.363 µg/mL)

**Q.** For `COC(=O)c1ccc(CNCc2c3c(O)c4c(O)c(C)c5c(c4c2O)C(=O)[C@@](C)(O/C=C/[C@H](OC)[C@@H](C)[C@@H](OC(C)=O)[C@H](C)[C@H](O)[C@H](C)[C@@H](O)[C@@H](C)/C=C/C=C(/C)C(=O)N3)O5)cc1`, which MIC90 [1] is on record?
**A.** 0.12 µM (≈ 0.105 µg/mL)

**Q.** What about the MIC90 [2] of the same compound?
**A.** 0.53 µM (≈ 0.464 µg/mL)

**Q.** For `CO[C@H]1/C=C/O[C@@]2(C)Oc3c(C)c(O)c4c(O)c(c(CNCCc5c[nH]c6ccccc56)c(O)c4c3C2=O)NC(=O)/C(C)=C\C=C\[C@H](C)[C@H](O)[C@@H](C)[C@@H](O)[C@@H](C)[C@H](OC(C)=O)[C@@H]1C`, which MIC90 [1] is on record?
**A.** 0.039 µM (≈ 0.0339 µg/mL)

**Q.** And the MIC90 [2]?
**A.** 0.39 µM (≈ 0.339 µg/mL)

**Q.** What does the source list for `CO[C@H]1/C=C/O[C@@]2(C)Oc3c(C)c(O)c4c(O)c(c(CNCCc5ccc(O)cc5)c(O)c4c3C2=O)NC(=O)/C(C)=C\C=C\[C@H](C)[C@H](O)[C@@H](C)[C@@H](O)[C@@H](C)[C@H](OC(C)=O)[C@@H]1C`?
**A.** MIC90 [1]: 0.066 µM (≈ 0.0559 µg/mL); MIC90 [2]: 0.22 µM (≈ 0.186 µg/mL)

**Q.** Which MIC90 [1] does the source give for `NNC(=O)c1ccncc1` [ISONIAZID] here?
**A.** 0.28 µM (≈ 0.0384 µg/mL)

**Q.** And the MIC90 [2]?
**A.** 0.29 µM (≈ 0.0398 µg/mL)

**Q.** For `CO[C@H]1/C=C/O[C@@]2(C)Oc3c(C)c(O)c4c(O)c(c(/C=N/N5CCN(C)CC5)c(O)c4c3C2=O)NC(=O)/C(C)=C\C=C\[C@H](C)[C@H](O)[C@@H](C)[C@@H](O)[C@@H](C)[C@H](OC(C)=O)[C@@H]1C` [RIFAMPIN], which MIC90 [1] is on record?
**A.** 0.0045 µM (≈ 0.0037 µg/mL)

**Q.** What about the MIC90 [2] of the same compound?
**A.** 0.02 µM (≈ 0.0165 µg/mL)
